# From ChEMBL document CHEMBL4689842, “EUbOPEN Chemogenomics Library wave 1” (2021)
# System: Fibroblast
# Assay: Multiplex assay against human fibroblast
# Assay type: toxicity, cell-based
# Procedure, shortened: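 At seeding, live cells were stained with Hoechst33342, BioTracker Green Microtubule Cytoskeleton Dye, MitoTracker Red and Annexin V Alexa Fluor 680. After compound addition they were imaged on a CQ1 microscope at 37°C and 5% CO2, and CellPathfinder machine-learning gating sorted them into Hoechst high-intensity objects or normal cells, with normal cells further split into healthy, pyknosed or fragmented nuclei and pyknosed cells into mitotic or apoptotic. Tubulin, mitochondrial-mass and membrane-permeability phenotypes are given as per cents of cells with healthy nuclei.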
# [1] = 12 h, 1 µM, compound concentration 1 uM, replicate 1
# [2] = 12 h, 1 µM, compound concentration 1 uM, replicate 2
# [3] = 12 h, 10 µM, compound concentration 10 uM, replicate 1
# [4] = 12 h, 10 µM, compound concentration 10 uM, replicate 2
# [5] = 24 h, 1 µM, compound concentration 1 uM, replicate 1
# [6] = 24 h, 1 µM, compound concentration 1 uM, replicate 2
# [7] = 24 h, 10 µM, compound concentration 10 uM, replicate 1
# [8] = 24 h, 10 µM, compound concentration 10 uM, replicate 2
# [9] = 48 h, 1 µM, compound concentration 1 uM, replicate 1
# [10] = 48 h, 1 µM, compound concentration 1 uM, replicate 2
# [11] = 48 h, 10 µM, compound concentration 10 uM, replicate 1
# [12] = 48 h, 10 µM, compound concentration 10 uM, replicate 2
structure (smiles),measurement,setting,value
O=C(c1cc2c(cc1F)OC(c1ccc(F)cc1)(c1ccc(Cl)cc1Cl)O2)N1CCOCC1 (centres undefined),Population Apoptotic (%),[1],51%
same,Population Fragmented Nuclei (%),[1],18%
same,Population Healthy Nuclei (%),[1],47%
same,Population Hoechst High Intensity Objects (%),[1],13%
same,Population Membrane Permeable-Phenotype (%),[1],19%
same,Population Mitochondria Different-Phenotype (%),[1],6%
same,Population Mitotic Cells (%),[1],48%
same,Population Normal (%),[1],86%
same,Population Pyknosed Nuclei (%),[1],34%
same,Population Tubulin-Different-Phenotype (%),[1],56%
same,Total Cell Count,[1],112
same,Population Apoptotic (%),[2],50%
same,Population Healthy Nuclei (%),[2],68%
same,Population Hoechst High Intensity Objects (%),[2],7%
same,Population Membrane Permeable-Phenotype (%),[2],9%
same,Population Mitochondria Different-Phenotype (%),[2],12%
same,Population Mitotic Cells (%),[2],50%
same,Population Normal (%),[2],92%
same,Population Pyknosed Nuclei (%),[2],12%
same,Population Tubulin-Different-Phenotype (%),[2],15%
same,Total Cell Count,[2],78
same,Population Apoptotic (%),[3],71%
same,Population Fragmented Nuclei (%),[3],31%
same,Population Healthy Nuclei (%),[3],29%
same,Population Hoechst High Intensity Objects (%),[3],12%
same,Population Membrane Permeable-Phenotype (%),[3],4%
same,Population Mitochondria Different-Phenotype (%),[3],43%
same,Population Mitotic Cells (%),[3],28%
same,Population Normal (%),[3],87%
same,Population Pyknosed Nuclei (%),[3],38%
same,Population Tubulin-Different-Phenotype (%),[3],17%
same,Total Cell Count,[3],176
same,Population Fragmented Nuclei (%),[4],10%
same,Population Healthy Nuclei (%),[4],78%
same,Population Hoechst High Intensity Objects (%),[4],4%
same,Population Membrane Permeable-Phenotype (%),[4],47%
same,Population Mitochondria Different-Phenotype (%),[4],96%
same,Population Normal (%),[4],95%
same,Population Pyknosed Nuclei (%),[4],10%
same,Population Tubulin-Different-Phenotype (%),[4],100%
same,Total Cell Count,[4],52
same,Population Apoptotic (%),[5],26%
same,Population Fragmented Nuclei (%),[5],17%
same,Population Healthy Nuclei (%),[5],61%
same,Population Hoechst High Intensity Objects (%),[5],18%
same,Population Membrane Permeable-Phenotype (%),[5],18%
same,Population Mitochondria Different-Phenotype (%),[5],12%
same,Population Mitotic Cells (%),[5],73%
same,Population Normal (%),[5],81%
same,Population Pyknosed Nuclei (%),[5],21%
same,Population Tubulin-Different-Phenotype (%),[5],50%
same,Total Cell Count,[5],108
same,Population Apoptotic (%),[6],33%
same,Population Fragmented Nuclei (%),[6],5%
same,Population Healthy Nuclei (%),[6],88%
same,Population Hoechst High Intensity Objects (%),[6],10%
same,Population Membrane Permeable-Phenotype (%),[6],10%
same,Population Mitochondria Different-Phenotype (%),[6],15%
same,Population Mitotic Cells (%),[6],66%
same,Population Normal (%),[6],89%
same,Population Pyknosed Nuclei (%),[6],5%
same,Population Tubulin-Different-Phenotype (%),[6],21%
same,Total Cell Count,[6],85
same,Population Apoptotic (%),[7],67%
same,Population Fragmented Nuclei (%),[7],32%
same,Population Healthy Nuclei (%),[7],32%
same,Population Hoechst High Intensity Objects (%),[7],12%
same,Population Membrane Permeable-Phenotype (%),[7],2%
same,Population Mitochondria Different-Phenotype (%),[7],81%
same,Population Mitotic Cells (%),[7],32%
same,Population Normal (%),[7],87%
same,Population Pyknosed Nuclei (%),[7],35%
same,Population Tubulin-Different-Phenotype (%),[7],16%
same,Total Cell Count,[7],169
same,Population Apoptotic (%),[8],66%
same,Population Fragmented Nuclei (%),[8],8%
same,Population Healthy Nuclei (%),[8],62%
same,Population Hoechst High Intensity Objects (%),[8],6%
same,Population Membrane Permeable-Phenotype (%),[8],64%
same,Population Mitochondria Different-Phenotype (%),[8],100%
same,Population Mitotic Cells (%),[8],33%
same,Population Normal (%),[8],93%
same,Population Pyknosed Nuclei (%),[8],29%
same,Population Tubulin-Different-Phenotype (%),[8],100%
same,Total Cell Count,[8],58
same,Population Apoptotic (%),[9],42%
same,Population Fragmented Nuclei (%),[9],31%
same,Population Healthy Nuclei (%),[9],50%
same,Population Hoechst High Intensity Objects (%),[9],11%
same,Population Membrane Permeable-Phenotype (%),[9],15%
same,Population Mitochondria Different-Phenotype (%),[9],11%
same,Population Mitotic Cells (%),[9],57%
same,Population Normal (%),[9],88%
same,Population Pyknosed Nuclei (%),[9],18%
same,Population Tubulin-Different-Phenotype (%),[9],43%
same,Total Cell Count,[9],119
same,Population Apoptotic (%),[10],33%
same,Population Fragmented Nuclei (%),[10],18%
same,Population Healthy Nuclei (%),[10],73%
same,Population Hoechst High Intensity Objects (%),[10],12%
same,Population Membrane Permeable-Phenotype (%),[10],8%
same,Population Mitochondria Different-Phenotype (%),[10],5%
same,Population Mitotic Cells (%),[10],66%
same,Population Normal (%),[10],87%
same,Population Pyknosed Nuclei (%),[10],7%
same,Population Tubulin-Different-Phenotype (%),[10],37%
same,Total Cell Count,[10],90
same,Population Apoptotic (%),[11],80%
same,Population Fragmented Nuclei (%),[11],33%
same,Population Healthy Nuclei (%),[11],42%
same,Population Hoechst High Intensity Objects (%),[11],14%
same,Population Membrane Permeable-Phenotype (%),[11],1%
same,Population Mitochondria Different-Phenotype (%),[11],70%
same,Population Mitotic Cells (%),[11],20%
same,Population Normal (%),[11],85%
same,Population Pyknosed Nuclei (%),[11],24%
same,Population Tubulin-Different-Phenotype (%),[11],6%
same,Total Cell Count,[11],167
same,Population Apoptotic (%),[12],81%
same,Population Fragmented Nuclei (%),[12],34%
same,Population Healthy Nuclei (%),[12],56%
same,Population Hoechst High Intensity Objects (%),[12],12%
same,Population Membrane Permeable-Phenotype (%),[12],0%
same,Population Mitochondria Different-Phenotype (%),[12],90%
same,Population Mitotic Cells (%),[12],18%
same,Population Normal (%),[12],87%
same,Population Pyknosed Nuclei (%),[12],9%
same,Population Tubulin-Different-Phenotype (%),[12],3%
same,Total Cell Count,[12],133
